Laboratory results reported in ChEMBL document CHEMBL3994569, “Synthesis, anti-varicella-zoster virus and anti-cytomegalovirus activity of quinazoline-2,4-diones containing isoxazolidine and phosphonate substructures” (Eur J Med Chem, 2017).

What was measured:
[1] = (§1) Cytotoxicity against HEL cells infected with Cytomegalovirus assessed as alteration in cell morphology by microscopic method; assay type: cell-based; conditions: human, HEL cells infected with Cytomegalovirus
Summary of the method: (§2)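 In the HEL cultures used for the antiviral assays, cell morphology was examined microscopically across varying compound concentrations. MCC is the minimum concentration causing a microscopically detectable alteration of cell morphology.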

Human alphaherpesvirus 3 [2] = assay: Antiviral activity against thymidine kinase expressing Varicella-Zoster virus OKA infected in HEL cells assessed as reduction in virus plaque formation; assay type: functional, cell-based, strain Oka vaccine
Summary of the method: (§3)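 Confluent HEL fibroblast cultures were infected with VZV at an input of 100 PFU and incubated with varying compound concentrations. Plaques were counted once plaque formation was complete in untreated infected controls.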

Human alphaherpesvirus 3 [3] = assay: Antiviral activity against thymidine kinase deficient Varicella-Zoster virus 07-1 infected in HEL cells assessed as reduction in virus plaque formation; assay type: functional, cell-based; summary of the method: as §3
[4] = (§4) Cytotoxicity against HEL cells infected with Varicella-Zoster virus assessed as alteration in cell morphology by microscopic method; assay type: cell-based; conditions: human, HEL cells infected with Varicella-Zoster virus; summary of the method: as §2
HEL [5] = assay: (§5) Cytotoxicity against HEL cells infected with Varicella-Zoster virus assessed as growth inhibition; assay type: cell-based; conditions: human, hel
Cytomegalovirus [6] = assay: Antiviral activity against Cytomegalovirus AD169 infected in HEL cells assessed as reduction in virus plaque formation; assay type: functional, cell-based
Summary of the method: (§6)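 Confluent HEL fibroblast cultures infected with 100 PFU of HCMV and kept with varying compound concentrations. Plaques scored once plaque formation was complete in untreated infected controls.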

Cytomegalovirus [7] = assay: Antiviral activity against Cytomegalovirus Davis infected in HEL cells assessed as reduction in virus plaque formation; assay type: functional, cell-based; summary of the method: as §6
HEL [8] = assay: Cytotoxicity against HEL cells infected with Cytomegalovirus assessed as growth inhibition; assay type: cell-based; conditions: human
L1210 = assay: Anti-proliferative activity against mouse L1210 cells measured after 48 hrs by coulter counter method; assay type: ADME, cell-based; conditions: Mus musculus, L1210, 48 h
Summary of the method: (§7)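 Cells at 300,000–500,000 cells/mL, combined 1:1 by volume with compound dilutions, incubated at 37 °C: L1210 for two days, CEM for three days, HeLa for four days. Cells counted by Coulter counter.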

CCRF-CEM = assay: Anti-proliferative activity against human CEM cells measured after 72 hrs by coulter counter method; assay type: ADME, cell-based; summary of the method: as §7
HeLa = assay: Anti-proliferative activity against human HeLa cells measured after 4 days by coulter counter method; assay type: ADME, cell-based; summary of the method: as §7
HMEC-1 = assay: Anti-proliferative activity against HMEC1 cells by coulter counter method; assay type: ADME, cell-based, Homo sapiens
Summary of the method: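 HMEC-1 cells at 300,000–500,000 cells/mL, mixed 1:1 by volume with serial dilutions of test compound, incubated at 37 °C. Cell number counted by Coulter counter.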

Human alphaherpesvirus 3 [9] = assay: Potency index, ratio of acyclovir EC50 to compound EC50 for thymidine kinase deficient Varicella-Zoster virus 07-1 infected in HEL cells assessed as reduction in virus plaque formation; assay type: functional
[10] = as §5; assay type: cell-based; conditions: human, HEL cells infected with Varicella-Zoster virus
HEL [11] = assay: as §1; assay type: cell-based; conditions: human, hel; summary of the method: as §2
HEL [12] = assay: as §4; assay type: cell-based; conditions: human, hel; summary of the method: as §2
[13] = Human alphaherpesvirus 3, 07-1, HEL

With `CCOP(=O)(OCC)C1CC(Cn2c(=O)n(Cc3ccccc3F)c(=O)c3ccccc32)ON1Cc1ccccc1` (configuration not stated) the MCC [1] was 100 µM, the EC50 (Human alphaherpesvirus 3 [2]; Human alphaherpesvirus 3, strain Oka vaccine, HEL) was 4.7 µM and the EC50 (Human alphaherpesvirus 3 [3]; [13]) was 5.1 µM. The MCC [4] was 100 µM, the CC50 (HEL [5]) was 11.8 µM and the EC50 (Cytomegalovirus [6]; Human betaherpesvirus 5, AD169, HEL) was 8.94 µM. For the same molecule, the EC50 (Cytomegalovirus [7]; Human betaherpesvirus 5, Davis, HEL) was ≥ 6.5 µM, the CC50 (HEL [8]) was 11.8 µM and the IC50 (L1210) was 17 µM. It also gave an IC50 (CCRF-CEM; Homo sapiens, CCRF-CEM, 72 h) of 20 µM, an IC50 (HeLa; Homo sapiens, HeLa, 96 h) of 17 µM and an IC50 (HMEC-1; Homo sapiens, HMEC-1) of 23 µM. For the same molecule, the “Ratio EC50” value (Human alphaherpesvirus 3 [9]) was 10 - 14.
With `CCOP(=O)(OCC)C1CC(Cn2c(=O)n(Cc3ccccc3)c(=O)c3ccccc32)ON1Cc1ccccc1` (mixture of isomers; cis) the MCC [1] was 100 µM, the EC50 (Human alphaherpesvirus 3 [2]) was 7.3 µM and the EC50 (Human alphaherpesvirus 3 [3]; [13]) was 13.2 µM. For the same molecule, the MCC [4] was 100 µM, the CC50 [10] was 9 µM and the EC50 (Cytomegalovirus [6]) was ≥ 3 µM. For the same molecule, the EC50 (Cytomegalovirus [7]) was 6.5 µM, the CC50 (HEL [8]) was 9 µM and the IC50 (L1210) was 18 µM. It also gave an IC50 (CCRF-CEM; Homo sapiens, CCRF-CEM, 72 h) of 10 µM, an IC50 (HeLa; hela) of 33 µM and an IC50 (HMEC-1; Homo sapiens, HMEC-1) of 28 µM.
In the case of `CCOP(=O)(OCC)C1CC(Cn2c(=O)n(Cc3ccc(F)cc3)c(=O)c3ccccc32)ON1Cc1ccccc1` (mixture of isomers; trans), the MCC (HEL [11]) is reported as 100 µM, the EC50 (Human alphaherpesvirus 3 [2]) is reported as 3 µM and the EC50 (Human alphaherpesvirus 3 [3]) is reported as 3.6 µM. For the same molecule, the MCC (HEL [12]) was 100 µM, the CC50 (HEL [5]) was 6.6 µM and the EC50 (Cytomegalovirus [6]) was ≥ 6.5 µM. It also gave an EC50 (Cytomegalovirus [7]) of 8.94 µM, a CC50 (HEL [8]) of 6.6 µM and an IC50 (CCRF-CEM; ccrf-cem) of 13 µM. The IC50 (HeLa; hela) was 18 µM, the IC50 (HMEC-1; hmec-1) was 26 µM and the “Ratio EC50” value (Human alphaherpesvirus 3 [9]) was 10 - 14.
